Measured values: paper PMC7970147 (Heliyon, 2021)

How the values were obtained:
[1] = molecular target: T1, DsOBP69a (Drosophila suzukii, UniProt A0AB39ZGK5); experiment: Fluorescence competition binding assay with bis-ANS, recombinant DsOBP69a; conditions: for binding to DsOBP69a (in words): fluorescence competition binding assay
T1 sequence (A0AB39ZGK5 25-148): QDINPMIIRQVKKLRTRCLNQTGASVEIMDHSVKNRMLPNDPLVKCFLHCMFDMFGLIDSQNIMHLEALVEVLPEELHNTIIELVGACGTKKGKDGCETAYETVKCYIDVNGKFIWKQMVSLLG
How it was run: (§1)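 Recombinant D. suzukii OBP expressed in E. coli BL21(DE3) (pET-30a), recovered from inclusion bodies in 8 M urea, Ni-NTA purified, refolded and dialysed into 50 mM Tris-HCl pH 7.4. Protein (2 μmol L−1 final) plus bis-ANS was titrated with ligand (1 mmol L−1 methanol stock). Excitation was 295 nm, with a 300–550 nm scan. Ki = IC50/(1+[bis-ANS]/Kbis-ANS), with Kbis-ANS from a Scatchard plot.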

[2] = molecular target: T2, DsOBP76a (Drosophila suzukii, UniProt A0AB39ZCT4); experiment: Fluorescence competition binding assay with bis-ANS, recombinant DsOBP76a; conditions: for binding to DsOBP76a (in words): fluorescence competition binding assay
T2 sequence (A0AB39ZCT4 30-153): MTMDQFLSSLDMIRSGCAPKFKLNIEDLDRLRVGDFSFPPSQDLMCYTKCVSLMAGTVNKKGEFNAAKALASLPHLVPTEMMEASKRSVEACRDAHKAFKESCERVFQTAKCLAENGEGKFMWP
How it was run: as §1

[3] = tested on: DsOBP59h; conditions: ref Li et al., 2019; cited from earlier work
[4] = tested on: DmOBP69a; conditions: ref Bentzur et al., 2018; cited from earlier work
[5] = tested on: DmOBP76a; conditions: ref Billeter and Levine, 2015; cited from earlier work
[6] = tested on: OBP28a; conditions: ref Gonzalez et al., 2019; cited from earlier work

In the case of `NC(=S)Nc1ccccc1` [N-Phenylthiourea], the “binding to DsOBP69a (in words)” value [1] is listed as “not affinity”, the “binding to DsOBP76a (in words)” value [2] is listed as “not affinity” and the “affinity with DsOBP59h proteins (in words)” value [3] is listed as “not affinity”.
Work on `CCCCCC/C=C\CCCCCCCCCCCCCCC` [(Z)-7-Tricosene] yielded a Kd [1] of 19.3 µM.
For `CC[N+](CC)(CC(=O)Nc1c(C)cccc1C)Cc1ccccc1` [Denatonium benzoate], the “binding to DsOBP69a (in words)” value [1] is listed as “not affinity”, the “binding to DsOBP76a (in words)” value [2] is listed as “not affinity” and the “affinity with DsOBP59h proteins (in words)” value [3] is listed as “not affinity”.
In the case of `COc1ccc2cc3[n+](cc2c1OC)CCc1cc2c(cc1-3)OCO2` [Berberine chloride], the Kd [1] is listed as 7.21 µM, the Kd [2] is listed as 7.64 µM and the “affinity with DsOBP59h proteins (in words)” value [3] is listed as “high affinity”.
In the case of `O=C1C[C@@H](c2ccc(O)cc2)Oc2cc(O)cc(O)c21` [Naringenin], the Kd [1] is reported as 23.8 µM and the Kd [2] is reported as 24.1 µM.
In the case of `CCCCCC/C=C\CCCCCCCCCCOC(C)=O` [11-cis-Vaccenyl acetate], the “binding to DsOBP69a (in words)” value [1] is given as “do not bind”, the “binding to DsOBP76a (in words)” value [2] is given as “do not bind” and the “binding to DmOBP69a (in words)” value [4] is given as “bind”. For the same molecule, the “binding to DmOBP76a (in words)” value [5] was “bind”.
In the case of `CC(=O)/C=C/C1=C(C)CCCC1(C)C` [β-Ionone], the Kd [1] is given as 4.03 µM, the Kd [2] is given as 3.37 µM and the “affinity with OBP28a (in words)” value [6] is given as “strong affinity”.
For `O=c1ccc2ccccc2o1` [Coumarin], the Kd [1] is given as 20.4 µM, the Kd [2] is given as 7.76 µM and the “affinity with DsOBP59h proteins (in words)” value [3] is given as “high affinity”.
